This excerpt belongs to a sample that is enriched for hits.
ROMK primary – modulators of human ROMK potassium channel | P48048 | Tet-inducible ROMK, thallium flux fluorescence; actives lie on both sides | B-score at 10 µM | 130,000 compounds, 2% hits | AID 1918;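 active = signal ratio slope over the read window, or its plate-corrected B-score, at least 3 SD from the plate mean, either direction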;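 also: B-score of the F/F0 ratio slope over 7 to 12 s after thallium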
Target sequence (P48048 whole entry, looked up): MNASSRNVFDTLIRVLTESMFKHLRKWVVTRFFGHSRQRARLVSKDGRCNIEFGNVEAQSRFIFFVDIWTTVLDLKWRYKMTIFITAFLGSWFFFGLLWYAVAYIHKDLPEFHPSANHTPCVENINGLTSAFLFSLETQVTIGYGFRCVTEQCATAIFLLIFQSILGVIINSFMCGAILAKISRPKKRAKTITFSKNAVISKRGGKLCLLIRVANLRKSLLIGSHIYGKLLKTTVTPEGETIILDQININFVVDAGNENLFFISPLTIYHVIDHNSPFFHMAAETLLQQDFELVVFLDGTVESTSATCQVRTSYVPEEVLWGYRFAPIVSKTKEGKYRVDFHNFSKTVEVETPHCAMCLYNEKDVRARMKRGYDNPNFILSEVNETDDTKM
Calb biofilm kill – mixtures killing C. albicans biofilm; C. albicans biofilm persisters + clotrimazole, fluorescence viability; primary screen in compound mixtures of four per well; 120,000 compounds, 0.02% hits; inhibition, % at 7.6 µM;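 active = inhibition above 30.3% in the primary screen of four-compound pools, then above 30% when the compound was retested; inconclusive = passed the primary limit but could not be retested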;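 also: compounds exposed to preformed 24 h biofilms for 48 h; 0% = untreated biofilm control and 100% = clotrimazole plus chlorhexidine kill blank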
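System: C. albicans CAF4-2 wild-type biofilms; Medium: RPMI/MOPS medium, pH 7.0; Reagent: Clotrimazole, 50 µg/mL; Times: biofilm formation 24 h, compound exposure 48 h, 37 °C; Detection: 2-h Alamar Blue fluorescence, 535/590 nm excitation/emission; Evaluation: percent inhibition of biofilm viability.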
ROMK hit retest – retested hit modulating human ROMK potassium channel. shares compounds with ROMK primary. ROMK thallium flux, fluorescence ratio; active compounds read low. normalized thallium flux (F/F0 slope) at 10 µM. 3,000 compounds, 54% hits. AID 1917;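 active = Flux at 10 µM at least 3 SD below or above vehicle control mean in one or both replicates; inconclusive = no clear call, values can overlap the other calls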
Active calls of the source: *; ? = inconclusive; . = not tested or not shown.

SMILES | ROMK primary | Calb biofilm kill | ROMK hit retest
CCCc1[nH]nc2c1C(c1cc(OC)cc(OC)c1)C(C#N)=C(N)O2 (configuration not stated) | -0.019 | . | .
Cn1cnnc1SCC(=O)Nc1cccc(S(=O)(=O)N2CCOCC2)c1 | 0.92 | 1 | .
Cc1ccc(C(C[N+](=O)[O-])c2c(C)[nH]n(-c3ccccc3)c2=O)cc1 (configuration not stated) | -2.3 | 11 | .
Cc1cc(C)c2cc(CN(Cc3nnnn3C3CCCCC3)CC3CCCO3)c(=O)[nH]c2c1 (configuration not stated) | -2.7 | . | .
S=C(Nc1ccccc1)N1CCCCCCC1 | 0.16 | 7 | .
O=C(/C=C/c1ccco1)Nc1ccccn1 | 1.8* | 17 | 0.085
CC1CCN(C(=O)C2CCN(C(=O)c3cc4sccc4n3Cc3ccc(F)cc3)CC2)CC1 | -2.9 | . | .
Cc1cccc(NC(=O)N2CCN(Cc3ccccc3)CC2)c1 | -0.41 | 13 | .
COc1ccc(-n2c(SCc3nnc(-c4ccccc4)o3)nnc2-c2ccccc2)cc1 | . | . | 0.064*
CC12CC3(C)CC(C)(C1)CC(C(=O)NC(=S)N1CCCC1)(C2)C3 | 0.16 | 13 | .
Cc1ccc(C(C)C)c(OCC(=O)Nc2ccccc2N2CCN(C)CC2)c1 | -2.9* | . | 0.066*
Cn1c(=O)c(=O)n(C)c2cc(S(=O)(=O)NCCOc3ccccc3)ccc21 | 0.31 | 10 | .
Cc1cc(NC(=O)c2noc3c2CCc2ccccc2-3)n(-c2ccccc2)n1 | . | . | 0.083
CC1Cc2nc(SCC(N)=O)n(Cc3ccccc3)c(=O)c2S1 (configuration not stated) | . | 7 | .
CN(/N=C/c1c[nH]c2ccccc12)c1cnn(-c2ccc(F)c(Cl)c2)c(=O)c1Cl | -1.4 | . | .
CC(=O)Nc1ccc(-c2csc(NC(C)c3ccccc3)n2)cc1 (configuration not stated) | -0.79 | 12 | .
CC(C)CC(=O)/C(=C\c1ccc(Cl)cc1Cl)n1cncn1 | -7.1* | 12 | 0.046*
CCOc1cc(/C=N/NC(=O)CN2CCCCC2)ccc1OCc1cccc(Cl)c1 | -4.6* | 17 | ?
N=C1/C(=C\c2ccc(-c3cccc(C(=O)O)c3)o2)C(=O)N=C2SC=C(c3ccccc3)N12 | . | 17 | 0.059*
Cc1ccc(C)c(S(=O)(=O)N/N=C2/CCCc3ccccc32)c1 | 1.7 | . | .
N=C1C(=O)OCC1c1ccccc1NC(=O)CN1CCOCC1 (configuration not stated) | 0.85 | 9 | .
CCCCNC(=S)N(C)/N=C/c1ccc(OCc2ccc(C(=O)OC)cc2)c(OC)c1 | -0.55 | 17 | .
CCC(NC(=O)NCc1ccccc1)(C(F)(F)F)C(F)(F)F | . | -3 | .
COc1ccccc1NC(=O)C(C)Sc1nnnn1C (configuration not stated) | . | 9 | .
COc1ccc(C2NCCc3c2[nH]c2ccccc32)cc1CN1CCc2cc(OC)c(OC)cc2C1C (configuration not stated) | -3.8* | 23 | 0.055*
SMILES | ROMK primary | Calb biofilm kill | ROMK hit retest
CN(C)CCCN(C(=O)c1ccco1)c1nc2ccc(Cl)cc2s1 | -4.1* | 13 | ?
CS(=O)(=O)c1ccc(Cl)c(NC(=O)CCl)c1 | -0.87 | 10 | .
O=C(c1ccco1)N(CCCN1CCOCC1)c1nc(-c2ccc(Cl)cc2)cs1 | -0.28 | . | .
O=S(=O)(NC1CCN(Cc2ccccc2)CC1)c1ccc2ccccc2c1 | -3.5* | 0 | 0.064*
O=C(c1ccco1)N1CCN(S(=O)(=O)c2ccc(Oc3ccccc3)cc2)CC1 | . | . | 0.067*
O=c1c2ccccc2c(C=NC2CCN(Cc3ccccc3)CC2)c(O)n1Cc1ccc2c(c1)OCO2 | 0.64 | 6 | .
CCC1=NN(C(=O)Cc2ccc(OC)c(OC)c2)C(O)(C(F)(F)F)C1 (configuration not stated) | . | 2 | .
CC(=O)c1sc(NC(=O)c2ccccc2)nc1-c1ccccc1 | 0.55 | 1 | .
Cc1ccc(C(NC(=O)C(C)C)c2cc([N+](=O)[O-])c3cccnc3c2O)cc1 (configuration not stated) | 3.3* | 0 | 0.081
Brc1ccc(-c2csc3ncnc(-n4nnc5ccccc54)c23)cc1 | -0.49 | 11 | .
CC(Nc1cc(N2CCNCC2)ccc1[N+](=O)[O-])c1ccccc1 (configuration not stated) | -3.2* | 22 | 0.053*
O/N=C/c1cc(Cl)ccc1OCc1ccccc1Cl | 0.82 | . | .
CC1(C)Cc2c(c(-c3ccco3)[nH]c(=O)c2C#N)CS1 | -3.7* | . | 0.078
CCc1ccc(OCCCC(=O)NCc2ccco2)cc1 | -0.016 | 21 | .
O=C(O)c1ccc(-c2nc(-c3ccc(Cl)cc3)cs2)cc1 | -0.45 | 22 | .
COc1ccc(S(=O)(=O)NCCN2CCNC2=O)cc1OC | . | 28 | .
O=C(c1cc(-c2ccc(Cl)cc2Cl)on1)N1CCOCC1 | -0.49 | . | .
C=CCn1c(SCC(=O)N2CCc3ccccc3C2)nc2sc(CC)cc2c1=O | . | -2 | 0.082

From PubChem
